Activity calls are given as the source filed them. The calls are words filed in the database; no cut-off is given here.
Tests used:
[1] = biological target: T1, Adenosine receptor A2b (Homo sapiens) (UniProt P29275); assay: Binding affinity to recombinant human adenosine A2B receptor expressed in CHO cell membranes at 100 nM after 15 mins in presence of DPCPX by confocal microscopic method; format: cell-based
T1 sequence (whole entry): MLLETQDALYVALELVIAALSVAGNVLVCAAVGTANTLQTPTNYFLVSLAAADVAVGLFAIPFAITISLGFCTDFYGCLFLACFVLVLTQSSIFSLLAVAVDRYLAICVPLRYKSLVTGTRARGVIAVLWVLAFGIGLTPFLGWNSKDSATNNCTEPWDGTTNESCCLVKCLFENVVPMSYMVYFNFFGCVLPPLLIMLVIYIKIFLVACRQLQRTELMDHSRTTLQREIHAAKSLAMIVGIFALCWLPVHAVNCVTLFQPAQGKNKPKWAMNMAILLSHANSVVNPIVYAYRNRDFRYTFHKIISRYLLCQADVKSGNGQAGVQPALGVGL
In short: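 Live CHO cells stably expressing human A2BAR (or wild-type CHO as control) grown on chambered coverslips to about 80 % confluency. Incubated with fluorescent ligand (100 nM) for 15 min at 37°C, alone or after 30 min pre-incubation with PSB-603 (100 nM) or DPCPX (1 µM). Confocal laser scanning imaging with identical settings across conditions. Three similar experiments.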

[2] = Selectivity ratio of Ki for adenosine A2A receptor in rat brain striatal membranes to Ki for recombinant mouse adenosine A2B receptor expressed in CHO cell membranes; format: cell-based
[3] = biological target: Adenosine receptor A2a (Rattus norvegicus, UniProt P30543); assay: Displacement of [3H]MSX-2 from adenosine A2A receptor in rat brain striatal membranes after 30 mins by liquid scintillation counting method; format: cell membranes, Striatum, Membrane
In short: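 [³H]MSX-2 (1 nM) used with rat striatal or human A2A-HEK membranes, 30 min at rt. Membranes pre-incubated 10-15 min with ADA 0.12 IU/mL. DMSO 2.5 % final. GF/B filtration, then scintillation counting. Curves used 6-7 concentrations over 3 log units. At least three experiments, in duplicate (human) or triplicate (rat).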

Adenosine receptor A2a, sequence (P30543 whole entry): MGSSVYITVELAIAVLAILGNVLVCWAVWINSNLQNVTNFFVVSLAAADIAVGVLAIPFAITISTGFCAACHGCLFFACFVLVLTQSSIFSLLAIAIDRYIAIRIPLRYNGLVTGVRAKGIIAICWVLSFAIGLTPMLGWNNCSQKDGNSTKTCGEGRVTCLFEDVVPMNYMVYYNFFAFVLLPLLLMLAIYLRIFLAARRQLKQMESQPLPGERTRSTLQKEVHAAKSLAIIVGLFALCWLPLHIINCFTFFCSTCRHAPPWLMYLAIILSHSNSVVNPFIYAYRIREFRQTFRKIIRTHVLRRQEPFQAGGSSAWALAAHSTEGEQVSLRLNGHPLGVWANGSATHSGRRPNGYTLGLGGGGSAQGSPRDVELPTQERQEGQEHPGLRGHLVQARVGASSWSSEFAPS

Activity [1]: inactive
Ki [3]: > 10 µM
Structure (SMILES): CCCn1c(=O)[nH]c2nc(-c3ccc(OCC(=O)NCCC4=C5C(C)=CC(C)=[N+]5[B-](F)(F)n5c(C)cc(C)c54)cc3)[nH]c2c1=O
Ratio Ki [2]: > 150
